# Results as given in ChEMBL document CHEMBL1145092, “Soft antimicrobial agents: synthesis and activity of labile environmentally friendly long chain quaternary ammonium compounds” (J Med Chem, 2003).
# Tested on: not listed separately
# Assay: (§1) Half life (t1/2) was determined
# Assay type: ADME
# Summary of the method: (§2)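 Hydrolytic stability: compound from a 0.1 mg/mL ethanol stock was spiked into 10 mM phosphate buffer, pH 6, and held at 60 °C (±0.2 °C). Periodic HPLC or LC-MS/MS analysis was run, and k_obs came from linear regression of peak integration (n = 3). Selected compounds were also tested in diluted (1:4) agar at 37 °C.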
row,Compound,Log t1/2
1,CCCCCCCCCCCCCCCCCC(=O)OCC[n+]1ccccc1.[Br-],0.9
2,CCCCCCCCCCCCCCCC(=O)OCC[n+]1ccccc1.[Br-],1.1
3,CCCCCCCCCCCC(=O)OCC[n+]1ccccc1.[Br-],0.33
4,CCCCCCOC(=O)C[n+]1ccccc1,0.15
5,CCCCCCCCCCCCNC(=O)C[n+]1ccccc1,0.92
6,CCCCCCCCCCCC(=O)OCC[N+](CCCC)(CCCC)CCCC,0.27
7,CCCCCCCC/C=C/CCCCCCCC(=O)OCC[n+]1ccccc1.[Br-],1.17
8,CCCCCCCCCCCC(=O)OCCC[n+]1ccccc1,1.81
9,CCCCCCCCCCCCCCCCCCOC(=O)C[n+]1ccccc1,-1.1

# Tested on: not listed separately
# Assay: as §1
# Assay type: functional
# Summary of the method: as §2
row,Compound,Log t1/2
1,CCCCCCCCCCCC(=O)OC[n+]1ccccc1.[Cl-],0.31

# Tested on: Escherichia coli
# Assay: Minimum concentration required to inhibit Escherichia coli ATCC 25922
# Assay type: functional
# Summary of the method: (§3)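 Broth doubling-dilution MIC in Mueller Hinton broth against ATCC quality-control strains, incubated 24 h at 37 °C in ambient air. Poorly water-soluble compounds were dissolved in minimal DMSO. Values are in µg/mL.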
Compound,MIC [µg/mL],MLC [µg/mL]
CCCCCCCCCCCC(=O)OC[n+]1ccccc1.[Cl-],100,400
CCCCCCCCCCCCCCCCCC(=O)OCC[n+]1ccccc1.[Br-],500,500
CCCCCCCCCCCCCCCC(=O)OCC[N+](CC)(CC)CC.[Br-],64,64
CCCCCCCCCCCCCCCC(=O)NCC[n+]1ccccc1.[Cl-],60,–
CCCCCCCCCCCCCCCC(=O)OCC[n+]1ccccc1.[Br-],32,32
CCCCCCCCCCCC(=O)OCC[n+]1ccccc1.[Br-],25,100
CCCCCCOC(=O)C[n+]1ccccc1,> 12800,>12800
CCCCCCCCCCCCNC(=O)C[n+]1ccccc1,125,125
CCCCCCCCCCCC(=O)OCC[N+](CCCC)(CCCC)CCCC,125,125
CCCCCCCC/C=C/CCCCCCCC(=O)OCC[n+]1ccccc1.[Br-],62,125
CCCCCCCCCCCC(=O)OCCC[n+]1ccccc1,125,125
CCCCCCCCCCCCCCCCCCOC(=O)C[n+]1ccccc1,> 12800,>12800

# Tested on: Enterococcus faecalis
# Assay: Minimum concentration required to inhibit Enterococcus faecalis ATCC 29212
# Assay type: functional
# Summary of the method: as §3
Compound,MIC [µg/mL],MLC [µg/mL]
CCCCCCCCCCCC(=O)OC[n+]1ccccc1.[Cl-],10,200
CCCCCCCCCCCCCCCCCC(=O)OCC[n+]1ccccc1.[Br-],8,8
CCCCCCCCCCCCCCCC(=O)OCC[N+](CC)(CC)CC.[Br-],8,16
CCCCCCCCCCCCCCCC(=O)NCC[n+]1ccccc1.[Cl-],7.5,–
CCCCCCCCCCCCCCCC(=O)OCC[n+]1ccccc1.[Br-],–,8
CCCCCCCCCCCC(=O)OCC[n+]1ccccc1.[Br-],2,100
CCCCCCOC(=O)C[n+]1ccccc1,> 12800,>12800
CCCCCCCCCCCCNC(=O)C[n+]1ccccc1,4,8
CCCCCCCCCCCC(=O)OCC[N+](CCCC)(CCCC)CCCC,4,16
CCCCCCCC/C=C/CCCCCCCC(=O)OCC[n+]1ccccc1.[Br-],4,62
CCCCCCCCCCCC(=O)OCCC[n+]1ccccc1,4,16
CCCCCCCCCCCCCCCCCCOC(=O)C[n+]1ccccc1,> 12800,>12800

# Tested on: Enterococcus faecalis
# Assay: Minimum concentration required to inhibit enterococcus faecalis ATCC 29212
# Assay type: functional
# Summary of the method: as §3
row,Compound,MIC [µg/mL]
1,CCCCCCCCCCCCCCCC(=O)OCC[n+]1ccccc1.[Br-],8

# Tested on: Human alphaherpesvirus 1
# Assay: Tested for antiviral activity against HSV-1 at a concentration of 100 ug/mL after 2 hr of treatment at 37 degrees C
# Assay type: functional, herpes simplex virus
# Summary of the method: (§4)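 HSV-1 strain MacIntyre stock (10^6.5–10^7.5 TCID50/100 µL) was mixed 1:1 with twofold compound dilutions made in RPMI-1640 with 2% FBS from a 1 mg/mL HBSS stock; concentrations are final. Mixtures were held 2 h at 37 °C, then diluted 10-fold to stop. Residual titer was measured on Vero monolayers by 10-fold dilutions in quadruplicate wells, scoring CPE daily for 5 days at 37 °C and 5% CO2. Titers were calculated by Reed–Muench as log10 TCID50/0.1 mL, mean of three, against a virus-plus-medium control.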
row,Compound,Log TCID50
1,CCCCCCCCCCCCCCCCCC(=O)OCC[n+]1ccccc1.[Br-],1.3
2,CCCCCCCCCCCCCCCC(=O)OCC[N+](CC)(CC)CC.[Br-],0.8
3,CCCCCCCCCCCCCCCC(=O)NCC[n+]1ccccc1.[Cl-],0.8
4,CCCCCCCCCCCC(=O)OCC[n+]1ccccc1.[Br-],1.63
5,CCCCCCCCCCCCNC(=O)C[n+]1ccccc1,1.5
6,CCCCCCCCCCCC(=O)OCC[N+](CCCC)(CCCC)CCCC,0.5

# Tested on: Human alphaherpesvirus 1
# Assay: Tested for antiviral activity against HSV-1 at a concentration of 12.5 ug/mL after 2 hr of treatment at 37 degrees C
# Assay type: functional, herpes simplex virus
# Summary of the method: as §4
row,Compound,Log TCID50
1,CCCCCCCCCCCCCCCCCC(=O)OCC[n+]1ccccc1.[Br-],6.1
2,CCCCCCCCCCCCCCCC(=O)OCC[N+](CC)(CC)CC.[Br-],7
3,CCCCCCCCCCCCCCCC(=O)NCC[n+]1ccccc1.[Cl-],6.07
4,CCCCCCCCCCCC(=O)OCC[n+]1ccccc1.[Br-],6.8
5,CCCCCCCCCCCCNC(=O)C[n+]1ccccc1,6.57
6,CCCCCCCCCCCC(=O)OCC[N+](CCCC)(CCCC)CCCC,7

# Tested on: Human alphaherpesvirus 1
# Assay: Tested for antiviral activity against HSV-1 at a concentration of 25 ug/mL after 2 hr of treatment at 37 degrees C
# Assay type: functional, herpes simplex virus
# Summary of the method: as §4
row,Compound,Log TCID50
1,CCCCCCCCCCCCCCCCCC(=O)OCC[n+]1ccccc1.[Br-],2.9
2,CCCCCCCCCCCCCCCC(=O)OCC[N+](CC)(CC)CC.[Br-],6.33
3,CCCCCCCCCCCCCCCC(=O)NCC[n+]1ccccc1.[Cl-],2.9
4,CCCCCCCCCCCC(=O)OCC[n+]1ccccc1.[Br-],6.73
5,CCCCCCCCCCCCNC(=O)C[n+]1ccccc1,5.4
6,CCCCCCCCCCCC(=O)OCC[N+](CCCC)(CCCC)CCCC,6.63

# Tested on: Human alphaherpesvirus 1
# Assay: Tested for antiviral activity against HSV-1 at a concentration of 50 ug/mL after 2 hr of treatment at 37 degrees C
# Assay type: functional, herpes simplex virus
# Summary of the method: as §4
row,Compound,Log TCID50
1,CCCCCCCCCCCCCCCCCC(=O)OCC[n+]1ccccc1.[Br-],1.63
2,CCCCCCCCCCCCCCCC(=O)OCC[N+](CC)(CC)CC.[Br-],5.73
3,CCCCCCCCCCCCCCCC(=O)NCC[n+]1ccccc1.[Cl-],0.9
4,CCCCCCCCCCCC(=O)OCC[n+]1ccccc1.[Br-],6.73
5,CCCCCCCCCCCCNC(=O)C[n+]1ccccc1,1.5
6,CCCCCCCCCCCC(=O)OCC[N+](CCCC)(CCCC)CCCC,6

# Tested on: Human alphaherpesvirus 1
# Assay: Tested for antiviral activity against HSV-1 at a concentration of 6.25 ug/mL after 2 hr of treatment at 37 degrees C
# Assay type: functional, herpes simplex virus
# Summary of the method: as §4
row,Compound,Log TCID50
1,CCCCCCCCCCCCCCCCCC(=O)OCC[n+]1ccccc1.[Br-],6.9
2,CCCCCCCCCCCCCCCC(=O)NCC[n+]1ccccc1.[Cl-],6.47
3,CCCCCCCCCCCC(=O)OCC[n+]1ccccc1.[Br-],7.03
4,CCCCCCCCCCCC(=O)OCC[N+](CCCC)(CCCC)CCCC,7

# Tested on: Pseudomonas aeruginosa
# Assay: Minimum concentration required to inhibit Pseudomonas aeruginosa ATCC 27853
# Assay type: functional
# Summary of the method: as §3
Compound,MIC [µg/mL],MLC [µg/mL]
CCCCCCCCCCCC(=O)OC[n+]1ccccc1.[Cl-],3200,3200
CCCCCCCCCCCCCCCCCC(=O)OCC[n+]1ccccc1.[Br-],250,250
CCCCCCCCCCCCCCCC(=O)OCC[N+](CC)(CC)CC.[Br-],250,250
CCCCCCCCCCCCCCCC(=O)NCC[n+]1ccccc1.[Cl-],250,–
CCCCCCCCCCCCCCCC(=O)OCC[n+]1ccccc1.[Br-],250,1000
CCCCCCCCCCCC(=O)OCC[n+]1ccccc1.[Br-],200,200
CCCCCCOC(=O)C[n+]1ccccc1,> 12800,>12800
CCCCCCCCCCCCNC(=O)C[n+]1ccccc1,125,125
CCCCCCCCCCCC(=O)OCC[N+](CCCC)(CCCC)CCCC,500,1000
CCCCCCCC/C=C/CCCCCCCC(=O)OCC[n+]1ccccc1.[Br-],250,250
CCCCCCCCCCCC(=O)OCCC[n+]1ccccc1,250,250
CCCCCCCCCCCCCCCCCCOC(=O)C[n+]1ccccc1,> 12800,>12800

# Tested on: Staphylococcus aureus
# Assay: Minimum concentration required to inhibit Staphylococcus aureus ATCC 25923
# Assay type: functional
# Summary of the method: as §3
Compound,MIC [µg/mL],MLC [µg/mL]
CCCCCCCCCCCC(=O)OC[n+]1ccccc1.[Cl-],50,50
CCCCCCCCCCCCCCCCCC(=O)OCC[n+]1ccccc1.[Br-],1,2
CCCCCCCCCCCCCCCC(=O)OCC[N+](CC)(CC)CC.[Br-],2,4
CCCCCCCCCCCCCCCC(=O)NCC[n+]1ccccc1.[Cl-],2,–
CCCCCCCCCCCCCCCC(=O)OCC[n+]1ccccc1.[Br-],1,1
CCCCCCCCCCCC(=O)OCC[n+]1ccccc1.[Br-],< 6.25,50
CCCCCCOC(=O)C[n+]1ccccc1,> 12800,>12800
CCCCCCCCCCCCNC(=O)C[n+]1ccccc1,4,4
CCCCCCCCCCCC(=O)OCC[N+](CCCC)(CCCC)CCCC,2,8
CCCCCCCC/C=C/CCCCCCCC(=O)OCC[n+]1ccccc1.[Br-],8,16
CCCCCCCCCCCC(=O)OCCC[n+]1ccccc1,4,4
CCCCCCCCCCCCCCCCCCOC(=O)C[n+]1ccccc1,> 12800,>12800

# Tested on: Staphylococcus aureus
# Assay: Tested for antibacterial activity against Staphylococcus aureus
# Assay type: functional
row,Compound,Log 1/MIC
1,CCCCCCCCCCCC(=O)OC[n+]1ccccc1.[Cl-],-1.51
2,CCCCCCCCCCCCCCCCCC(=O)OCC[n+]1ccccc1.[Br-],0
3,CCCCCCCCCCCCCCCC(=O)OCC[n+]1ccccc1.[Br-],0
4,CCCCCCCCCCCC(=O)OCC[n+]1ccccc1.[Br-],-0.9
5,CCCCCCOC(=O)C[n+]1ccccc1,-4.1
6,CCCCCCCCCCCCNC(=O)C[n+]1ccccc1,-0.6
7,CCCCCCCCCCCC(=O)OCC[N+](CCCC)(CCCC)CCCC,-0.3
8,CCCCCCCC/C=C/CCCCCCCC(=O)OCC[n+]1ccccc1.[Br-],-0.9
9,CCCCCCCCCCCC(=O)OCCC[n+]1ccccc1,-0.6
10,CCCCCCCCCCCCCCCCCCOC(=O)C[n+]1ccccc1,-4.1
